ChEMBL document CHEMBL1134236, “Anti-MRSA cephems. Part 1: C-3 substituted thiopyridinium derivatives” (Bioorg Med Chem Lett, 2001)
≈ marks a conversion by molar mass, not a printed value.

Key:
[1] = system: Staphylococcus aureus; assay: Minimum inhibitory concentration against methicillin-resistant Staphylococcus aureus (MRSA) A27223; assay type: functional
In short: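 Broth microdilution per NCCLS in Mueller-Hinton broth with 2% NaCl. Inoculum about 5×10⁵ CFU/mL, incubated at 35 °C for 24 h. MIC is the lowest drug concentration that inhibits all visible growth.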

[2] = system: Staphylococcus aureus; assay: Minimum inhibitory concentration against methicillin-resistant Staphylococcus aureus (MRSA) A27223 in the presence of 50% calf serum.; assay type: functional
In short: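 NCCLS broth MIC in Mueller-Hinton broth with 2% NaCl plus 50% calf serum. Inoculum about 5×10⁵ CFU/mL, incubated at 35 °C for 24 h. Read as the lowest concentration with no visible growth.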

[3] = system: Staphylococcus aureus; assay: Dose required for protective activity against methicillin-resistant Staphylococcus aureus (MRSA) A27223 in mouse following i.m. administration.; conditions: im, read-out: PD50

Cc1cc(SCC2=C(C(=O)[O-])N3C(=O)[C@@H](NC(=O)CSc4cc(Cl)ccc4Cl)[C@H]3SC2)cc(CCC(=O)O)[n+]1CCO
MIC [1]: 2 mg/L (≈ 2.97 µM)
MIC [2]: 4 mg/L
ED50 [3]: 8.4 mg/kg

C[n+]1ccc(SCC2=C(C(=O)[O-])N3C(=O)[C@@H](NC(=O)CSc4cc(Cl)ccc4Cl)[C@H]3SC2)cc1CCCC(=O)O
MIC [1]: 4 mg/L (≈ 6.22 µM)
MIC [2]: 8 mg/L
ED50 [3]: 5.2 mg/kg

NCCC[n+]1ccc(SCC2=C(C(=O)O)N3C(=O)[C@@H](NC(=O)CSc4cc(Cl)nc(Cl)c4)[C@H]3SC2)cc1CCCC(=O)O.O=C(O)C(F)(F)F.O=C([O-])C(F)(F)F
MIC [1]: 2 mg/L
MIC [2]: 4 mg/L
ED50 [3]: 4.3 mg/kg

Cc1cc(SCC2=C(C(=O)[O-])N3C(=O)[C@@H](NC(=O)CSc4cc(Cl)ccc4Cl)[C@H]3SC2)cc(CCC(=O)O)[n+]1-c1cccc(O)c1
MIC [1]: 4 mg/L (≈ 5.55 µM)
MIC [2]: 8 mg/L
ED50 [3]: > 25 mg/kg

Cc1cc(SCC2=C(C(=O)[O-])N3C(=O)[C@@H](NC(=O)CSc4cc(Cl)ccc4Cl)[C@H]3SC2)cc(CCC(=O)O)[n+]1CCc1cccs1
MIC [1]: 4 mg/L (≈ 5.41 µM)
MIC [2]: 8 mg/L
ED50 [3]: > 23 mg/kg

Cc1cc(SCC2=C(C(=O)[O-])N3C(=O)[C@@H](NC(=O)CSc4cc(Cl)ccc4Cl)[C@H]3SC2)cc(CCC(=O)O)[n+]1Cc1cccs1
MIC [1]: 4 mg/L (≈ 5.52 µM)
MIC [2]: 8 mg/L
ED50 [3]: > 23 mg/kg

Cc1cc(SCC2=C(C(=O)[O-])N3C(=O)[C@@H](NC(=O)CSc4cc(Cl)ccc4Cl)[C@H]3SC2)cc(CCc2ccc(Cl)s2)[n+]1CC[C@@H](O)C(=O)O
MIC [1]: 8 mg/L (≈ 9.96 µM)
MIC [2]: 8 mg/L
ED50 [3]: > 23 mg/kg

Cc1cc(SCC2=C(C(=O)[O-])N3C(=O)[C@@H](NC(=O)CSc4cc(Cl)ccc4Cl)[C@H]3SC2)cc(CCc2ccccc2)[n+]1CCS(=O)(=O)O
MIC [1]: 2 mg/L (≈ 2.6 µM)
MIC [2]: 4 mg/L
ED50 [3]: > 25 mg/kg

CSCCC[n+]1c(C)cc(SCC2=C(C(=O)[O-])N3C(=O)[C@@H](NC(=O)CSc4cc(Cl)ccc4Cl)[C@H]3SC2)cc1CCC(=O)O
MIC [1]: 2 mg/L (≈ 2.79 µM)
MIC [2]: 4 mg/L
ED50 [3]: > 25 mg/kg
